# Experimental data as given in ChEMBL document CHEMBL3272057, “Synthesis and structure-toxicity relationships of three new stable analogues of acetyl-seco-hemicholinium-3” (J Med Chem, 1976).
# Activity calls are given as the source filed them. No cut-off for these calls is given here.
# Assays:
# [1] = Chemical stability of the compound in water at slightly acidic condition up to 48 hrs by NMR analysis; type: physicochemical; conditions: buffer
# [2] = Chemical stability of the compound in water at pH 7.4 up to 48 hrs by NMR analysis; type: physicochemical; conditions: buffer, pH 7.4, 48 h
# [3] = target: T1, Acetylcholinesterase (Bos taurus) (UniProt P23795); test: Binding affinity to bovine erythrocyte acetylcholinesterase in water at pH 7.4 at 100 x 10^-5 M up to 6 hrs by UV-spectra analysis
# T1 sequence (whole entry): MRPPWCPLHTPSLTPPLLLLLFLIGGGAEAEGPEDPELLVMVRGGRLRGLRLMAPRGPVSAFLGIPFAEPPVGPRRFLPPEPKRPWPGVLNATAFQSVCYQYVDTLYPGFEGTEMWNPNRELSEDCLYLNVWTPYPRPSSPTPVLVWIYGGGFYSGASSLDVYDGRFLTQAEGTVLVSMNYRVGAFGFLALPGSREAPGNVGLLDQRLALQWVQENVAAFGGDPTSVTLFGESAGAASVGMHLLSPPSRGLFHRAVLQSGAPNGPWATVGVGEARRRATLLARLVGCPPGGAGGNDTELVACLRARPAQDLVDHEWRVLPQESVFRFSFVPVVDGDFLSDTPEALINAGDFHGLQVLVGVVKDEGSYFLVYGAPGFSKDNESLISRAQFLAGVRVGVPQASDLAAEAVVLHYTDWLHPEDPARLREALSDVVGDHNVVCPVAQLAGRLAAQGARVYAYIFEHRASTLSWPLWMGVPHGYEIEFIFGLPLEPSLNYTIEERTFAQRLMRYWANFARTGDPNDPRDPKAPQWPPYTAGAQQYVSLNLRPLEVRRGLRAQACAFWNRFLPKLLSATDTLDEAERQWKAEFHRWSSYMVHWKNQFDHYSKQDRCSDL
# Method in brief: (§1)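 Test solutions 100 × 10⁻⁵ M in pH 7.4 buffered water. UV spectrum recorded against identically buffered water reference. 0.1 ml of bovine erythrocyte acetylcholinesterase (40 μ/ml, pH 7.4 buffer) was added to 1-ml sample and reference, giving an enzyme level similar to blood. Spectrum recorded immediately, then again after incubation at 37° for 6 h. Shift in λmax was read.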
# [4] = Chemical stability of the compound in deuterium oxide solutions at slightly acidic condition up to 48 hrs by NMR analysis; type: physicochemical
# [5] = Chemical stability of the compound in deuterium oxide solutions at pH 7.4 up to 48 hrs by NMR analysis; type: physicochemical; conditions: buffer, pH 7.4, 48 h
# [6] = (§2) Toxicity in ip dosed Charles River CD-1 albino mouse measured within 5 mins; type: organism-based; conditions: CD-1, mouse, in vivo
# [7] = tested on: Mus musculus; test: as §2; type: organism-based; conditions: mouse, in vivo, 5 min
# [8] = tested on: Mus musculus; test: Toxicity in ip dosed Charles River CD-1 albino mouse assessed as reduction of cardiac contraction; type: organism-based, Heart; conditions: in vivo
# [9] = tested on: Mus musculus; test: Toxicity in ip dosed Charles River CD-1 albino mouse assessed as increase of peristalsis of small intestine; type: organism-based; conditions: in vivo
# [10] = Ratio of hemicholinium-3 LD50 to compound LD50 for toxicity in ip dosed Charles River CD-1 albino mouse measured within 5 mins; type: organism-based; conditions: CD-1, mouse, in vivo
# [11] = Toxicity in ip dosed Charles River CD-1 albino mouse assessed as mortality at >LD95 in presence of choline; type: organism-based; conditions: CD-1, mouse, in vivo, read-out: Activity
# Method in brief: (§3)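 CD-1 male mice. Choline (20 mg/kg) or neostigmine (0.2 mg/kg) was given ip 1 min before an ip >LD95 dose of compound in saline. Read-out was % mortality.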
# [12] = Toxicity in ip dosed Charles River CD-1 albino mouse assessed as mortality at >LD95 in presence of neostigmine; type: organism-based; conditions: CD-1, mouse, in vivo, read-out: Activity; method in brief: as §3
# [13] = target: T1, Acetylcholinesterase (Bos taurus); test: Binding affinity to bovine erythrocyte acetylcholinesterase in water at pH 7.4 at 100 x 10^-5 M measured immediately by UV-spectra analysis; method in brief: as §1
SMILES,Stability [1],Stability [2],Activity [3],Stability [4],Stability [5],LD50 at 5 min [6],LD95 [7],Activity [8],Activity [9],selectivity ratio at 5 min [10],mortality [11],mortality [12],Activity [13]
CCCCC[N+](C)(C)CC(=O)c1ccc(-c2ccc(C(=O)C[N+](C)(C)CCCCC)cc2)cc1.[Br-].[Br-],Stable,Stable,inactive,Stable,Stable,5.6 mg/kg,5.8 mg/kg,Non-toxic,Toxic,43.1,30%,80%,–
CCOCC[N+](C)(C)CC(=O)c1ccc(-c2ccc(C(=O)C[N+](C)(C)CCOCC)cc2)cc1.[Br-].[Br-],Stable,Stable,inactive,Stable,Stable,1.84 mg/kg,2.67 mg/kg,Non-toxic,Toxic,14.2,0%,80%,–
CC(=O)OCC[N+](C)(C)CC(=O)c1ccc(-c2ccc(C(=O)C[N+](C)(C)CCOC(C)=O)cc2)cc1.[Br-].[Br-],–,–,–,–,–,0.125 mg/kg,0.4 mg/kg,Non-toxic,Toxic,1,–,–,Active
CC(=O)CCC[N+](C)(C)CC(=O)c1ccc(-c2ccc(C(=O)C[N+](C)(C)CCCC(C)=O)cc2)cc1.[Br-].[Br-],Stable,Stable,inactive,Stable,Stable,3.1 mg/kg,4.6 mg/kg,Non-toxic,Toxic,23.8,0%,70%,–
C[N+]1(C)CCOC(O)(c2ccc(-c3ccc(C4(O)C[N+](C)(C)CCO4)cc3)cc2)C1 (configuration not stated) [HEMICHOLINIUM-3],–,–,inactive,–,–,0.13 mg/kg,0.2 mg/kg,Non-toxic,Toxic,–,–,–,–
